# Measurements as given in ChEMBL document CHEMBL3232887, “Propargyl-linked antifolates are dual inhibitors of Candida albicans and Candida glabrata” (J Med Chem, 2014).
# Active and inactive are the calls of the source. The rule behind the calls is not given here.
# How the values were obtained:
# Candida albicans [1] = assay: Antifungal activity against Candida albicans NCCLS84 after 24 hrs by XTT assay; type: functional; conditions: SC5314, 24 h, in the assay text read “SC5314” for “NCCLS84”
# MCF10 = assay: Cytotoxicity against human MCF10 cells; type: cell-based
# Nakaseomyces glabratus = assay: Antifungal activity against Candida glabrata NCCLS84 after 24 hrs by Alamar Blue assay; conditions: NCCLS84, 24 h
# [2] = Inhibition of Candida glabrata DHFR using dihydrofolate as substrate preincubated for 5 mins followed by substrate addition in presence of NADPH; set-up: species or system Nakaseomyces glabratus
# Procedure, shortened: (§1)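 Racemic inhibitor from DMSO stock (<2% DMSO in assay) was preincubated 5 min with enzyme and 100 μM NADPH. NADPH consumption was followed at 340 nm for 1 min at 25 °C, in triplicate.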
# [3] = Kinetic solubility of the compound in water after 30 mins by HPLC analysis; type: physicochemical; conditions: read-out: Kinetic_solubility
# [4] = Selectivity ratio of IC50 for human DHFR to IC50 for Candida albicans DHFR
# Dihydrofolate reductase [5] = target: T1, Dihydrofolate reductase (Candida albicans, UniProt P22906); assay: Inhibition of Candida albicans DHFR using dihydrofolate as substrate preincubated for 5 mins followed by substrate addition in presence of NADPH
# T1 sequence (P22906 whole entry): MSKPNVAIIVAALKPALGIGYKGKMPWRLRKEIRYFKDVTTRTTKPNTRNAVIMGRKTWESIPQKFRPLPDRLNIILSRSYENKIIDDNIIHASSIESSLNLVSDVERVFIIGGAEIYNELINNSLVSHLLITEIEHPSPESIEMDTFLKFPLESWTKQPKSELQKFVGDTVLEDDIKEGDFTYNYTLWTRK
# Procedure, shortened: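 Consumption of NADPH followed at 340 nm for 1 min at 25 °C. Buffer: 20 mM TES pH 7.0, 50 mM KCl, 10 mM 2-mercaptoethanol, 0.5 mM EDTA, 1 mg/mL BSA. Saturating 100 μM NADPH and 100 μM dihydrofolate, limiting enzyme. Racemic inhibitor was added from DMSO stocks at under 2% DMSO final. Triplicate runs.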
# [6] = Selectivity ratio of IC50 for human DHFR to IC50 for Candida glabrata DHFR
# Dihydrofolate reductase [7] = target: T2, Dihydrofolate reductase (Homo sapiens, UniProt P00374); assay: Inhibition of human DHFR using dihydrofolate as substrate preincubated for 5 mins followed by substrate addition in presence of NADPH; procedure, shortened: as §1
# T2 sequence (P00374 whole entry): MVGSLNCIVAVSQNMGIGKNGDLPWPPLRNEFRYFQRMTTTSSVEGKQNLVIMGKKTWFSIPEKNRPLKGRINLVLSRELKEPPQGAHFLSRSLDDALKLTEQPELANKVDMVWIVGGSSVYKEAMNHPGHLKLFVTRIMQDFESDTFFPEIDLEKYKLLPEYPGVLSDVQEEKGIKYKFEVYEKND
# Candida albicans [8] = assay: Antifungal activity against Candida albicans after 24 hrs by assay
# Candida albicans [9] = assay: Antifungal activity against Candida albicans after 24 hrs by assay in presence of 0.01% Triton X-100
# Candida albicans [10] = assay: Antifungal activity against Candida albicans NCCLS84 at 100 ug/ml after 24 hrs by XTT assay; type: functional, organism-based
# [11] = Kinetic solubility of the compound in water after 30 mins by HPLC analysis in presence of 0.02% HPMC; type: physicochemical; conditions: water with 0.02% HPMC; read-out: Kinetic_solubility
Compound,MIC (Candida albicans [1]) [µg/mL],IC50 (MCF10) [nM],MIC (Nakaseomyces glabratus) [µg/mL],IC50 [2] [nM],IC50 (Dihydrofolate reductase [5]) [nM],IC50 (Dihydrofolate reductase [7]) [nM],also measured
COc1cc(C(C)C#Cc2c(C)nc(N)nc2N)ccc1-c1ccccc1 (stereo unspecified),6.25,80000,0.78,–,–,–,–
CCc1nc(N)nc(N)c1C#CC(C)c1ccc(-c2ccc(C#N)cc2)cc1OC (stereo unspecified),–,50000,–,–,–,–,–
CCc1nc(N)nc(N)c1C#CC(C)c1cnc(-c2ccccc2)nc1 (stereo unspecified),0.19,216000,0.78,22,–,–,solubility kinetic at 0.5 h [3]: 60 µg/mL
CCc1nc(N)nc(N)c1C#CC(C)c1ccc(-c2ccccc2)cc1OC (stereo unspecified),6.3,–,1.6,31,49,172,Ratio IC50 [4]: 4; Ratio IC50 [6]: 6
CCc1nc(N)nc(N)c1C#CC(C)c1ccc(-c2ccncc2)cc1OC (stereo unspecified),25,216000,0.78,19,33,127,–
COc1cc(C(C)C#Cc2c(C)nc(N)nc2N)c(OC)cc1-c1ccccc1 (stereo unspecified),3.1,–,1.6,8.2,36,314,–
CCc1nc(N)nc(N)c1C#CC(C)c1ccc(-c2ccc(N(C)C)cc2)cc1OC (stereo unspecified),–,–,–,–,–,–,MIC (Candida albicans [8]): inactive
CCc1nc(N)nc(N)c1C#CC(C)c1ccc(-c2ccc(C)cc2)nc1 (stereo unspecified),0.39,–,0.2,27,–,–,solubility kinetic at 0.5 h [3]: 15 µg/mL; Activity (Candida albicans [9]): Active
CCc1nc(N)nc(N)c1C#CC(C)c1cc(OC)cc(-c2ccncc2)c1 (stereo unspecified),25,–,1.3,–,–,–,MIC (Candida albicans [9]): 6.25 µg/mL
COc1cc(-c2ccccc2)cc(C(C)C#Cc2c(C)nc(N)nc2N)c1 (stereo unspecified),23,–,–,7.3,–,–,–
CCc1nc(N)nc(N)c1C#CC(C)c1ccc(-c2ccccc2)cc1 (stereo unspecified),7.5,505000,3.1,6,23,174,–
CCc1nc(N)nc(N)c1C#CC(C)c1ccc(-c2ccc(O)cc2)cc1OC (stereo unspecified),–,148000,–,–,–,–,Activity (Candida albicans [10]): inactive
CCc1nc(N)nc(N)c1C#CC(C)c1ccc(-c2ccccc2)nc1 (stereo unspecified),0.39,148000,0.78,23,–,–,solubility kinetic at 0.5 h [3]: 20 µg/mL
CCc1nc(N)nc(N)c1C#CC(C)c1ccc(-c2ccc(OC(N)=O)cc2)cc1OC (stereo unspecified),–,–,–,–,–,–,MIC (Candida albicans [8]): inactive
COc1cc(-c2ccccc2)ccc1C(C)C#Cc1c(C)nc(N)nc1N (stereo unspecified),1.6,74000,0.39,–,20,340,solubility kinetic at 0.5 h [11]: 25 µg/mL
CCc1nc(N)nc(N)c1C#CC(C)c1ccc(-c2ccc(C)cc2)cc1OC (stereo unspecified),3.1,–,1.6,22,48,208,Ratio IC50 [4]: 4; Ratio IC50 [6]: 9
CCc1nc(N)nc(N)c1C#CC(C)c1ccc(-c2ccc(C(=O)OC)cc2)cc1OC (stereo unspecified),–,96000,–,–,–,–,–
CCc1nc(N)nc(N)c1C#CC(C)c1ccc(-c2ccc(F)cc2)cc1OC (stereo unspecified),1.8,60000,7.5,–,43,148,–
